Experimental data taken from ChEMBL document CHEMBL1121506, “Evaluation of rotenone and related compounds as antagonists of slow-reacting substance of anaphylaxis” (J Med Chem, 1980).
Values after ≈ are worked out from the molar mass of the structure shown.

Tests used:
[1] = species on record: Cavia porcellus; assay: Compound was evaluated for the inhibitory activity against slow reacting substance of anaphylaxis (SRS-A) of guinea pig ileum; format: functional, organism-based
How it was run: (§1)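 Guinea pig ileum strip in Tyrode's solution at 37 °C, aerated with 95% O2-5% CO2. SRS-A came from rat peritoneal shock fluid after passive peritoneal anaphylaxis, and its specificity was checked against atropine (5 × 10^-7 M) and mepyramine (10^-6 M). The SRS-A dose was set to give ca. 60% of maximal contraction. Antagonist was added 2 min before challenge; percent inhibition was read, and IC50 was interpolated from dose-response curves.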

[2] = system: Cavia porcellus; assay: Compound was evaluated in vivo for collapse time in guinea pig anaphylaxis model at dose 10 mg/kg; format: functional
How it was run: (§2)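 Guinea pigs were sensitized with 10% ovalbumin (1 mL s.c. plus 1 mL i.p.), and about 4 weeks later received the antagonist orally. They were then exposed to aerosolized ovalbumin, with collapse time as the endpoint and no collapse within 6 min taken as maximal protection. Groups (4–15 animals) were compared with controls by one-way ANOVA and Dunnett's test after Bartlett's test.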

[3] = species on record: Cavia porcellus; assay: Compound was evaluated for the inhibitory activity against Acetylcholine in guinea pig ileum; format: functional; design: concentration or dose not given beside the values
[4] = species on record: Cavia porcellus; assay: Compound was evaluated for the inhibitory activity against Histamine in guinea pig ileum; format: functional; design: concentration or dose not given beside the values
[5] = species on record: Cavia porcellus; assay: Compound was evaluated for the inhibitory activity against slow reacting substance of anaphylaxis (SRS-A) of guinea pig ileum;NA means not active; format: functional, organism-based
How it was run: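 Guinea pig ileum strip in Tyrode's solution at 37 °C, aerated with 95% O2-5% CO2. SRS-A came from rat peritoneal shock fluid after passive peritoneal anaphylaxis, dosed to give ca. 60% of maximal contraction. Atropine (5 × 10^-7 M) and mepyramine (10^-6 M) checks were run. Antagonist was added 2 min before SRS-A challenge, and percent inhibition recorded. IC50 was interpolated from two or at least three dose-response curves.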

[6] = species on record: Cavia porcellus; assay: Compound was evaluated for the inhibitory activity against Serotonin in guinea pig ileum; format: functional
[7] = system: Cavia porcellus; assay: Compound was evaluated in vivo for collapse time in guinea pig anaphylaxis model at dose 5 mg/kg; format: functional; how it was run: as §2
[8] = species on record: Cavia porcellus; assay: Compound was evaluated for the inhibitory activity against slow reacting substance of anaphylaxis (SRS-A) of guinea pig ileum;NA denotes not active; format: functional, organism-based; how it was run: as §1

## C=C(C)[C@H]1Cc2c(ccc3c2OC2COc4cc(OC)c(OC)cc4C2/C3=N/O)O1 (stereo not given in full)
[1]
  IC50: 0.4 µg/mL (≈ 0.977 µM)
[2]
  Collapse time: 248 s

## C=C(C)[C@H]1Cc2c(ccc(C(=O)Cc3cc(OC)c(OC)cc3OCC(=O)O)c2O)O1
[2]
  Collapse time: 167 s
[3]
  Inhibition: 0%
[4]
  Inhibition: 0%
[5]
  IC50: Not Active

## C=C(C)[C@H]1Cc2c(ccc3c2OC2COc4cc(OC)c(OC)cc4C2/C3=N/OC(C)=O)O1 (stereo not given in full)
[1]
  IC50: 0.4 µg/mL (≈ 0.886 µM)

## C=C(C)[C@H]1Cc2c(ccc3c2O[C@H]2COc4cc(OC)c(OC)cc4[C@H]2C3=O)O1
[1]
  IC50: 0.0247 µg/mL (≈ 0.0626 µM)
[2]
  Collapse time: 240 s
[3]
  Inhibition: 11%
[6]
  Inhibition: 87%
[4]
  Inhibition: 28%

## COc1cc2c(cc1OC)[C@@H]1C(=O)c3ccc4c(c3O[C@@H]1CO2)C[C@H](C(C)C)O4
[1]
  IC50: 0.0238 µg/mL (≈ 0.06 µM)
[3]
  Inhibition: 25%
[6]
  Inhibition: 60%
[4]
  Inhibition: 29%

## C=C(C)[C@H]1Cc2c(ccc3c2OC2COc4cc(OC)c(OC)cc4C2(OC(C)=O)C3=O)O1 (stereo not given in full) [ACETYLROTENOLENE]
[3]
  Inhibition: 0%
[4]
  Inhibition: 0%
[5]
  IC50: Not Active

## C=C(C)[C@H]1Cc2c(ccc3c(=O)c4c(oc23)COc2cc(OC)c(OC)cc2-4)O1 [DEHYDROROTENONE]
[2]
  Collapse time: 248 s
[7]
  Collapse time: 216 s
[3]
  Inhibition: 0%
[8]
  IC50: Not Active
[4]
  Inhibition: 0%

## CCCc1c(OCC(O)COc2ccc3c(=O)cc(C(=O)[O-])oc3c2CCC)ccc(C(C)=O)c1O.[Na+] (stereo not given) [FPL-55712 SODIUM SALT]
[1]
  IC50: 0.042 µg/mL
[2]
  Collapse time: 253 s
[3]
  Inhibition: 0%
[6]
  Inhibition: 0%
[4]
  Inhibition: 0%

## COc1cc2c(cc1OC)[C@@H]1C(=O)c3ccc4oc(C(C)C)cc4c3O[C@@H]1CO2 [ISOROTENONE]
[1]
  IC50: 0.062 µg/mL (≈ 0.157 µM)
[2]
  Collapse time: 211 s
[3]
  Inhibition: 28%
[4]
  Inhibition: 30%

## C=C(C)[C@H]1Cc2c(ccc3c2OC2COc4cc(OC)c(OC)cc4C2/C3=N/OC(=O)OCC)O1 (stereo not given in full) [O-CARBETHOXY ROTENONE OXIME]
[1]
  IC50: 0.4 µg/mL (≈ 0.831 µM)

## C=C(C)[C@H]1Cc2c(ccc3c2O[C@@H]2COc4cc(OC)c(OC)cc4[C@@H]2C3=O)O1 [ROTENONE]
[1]
  IC50: 0.0155 µg/mL (≈ 0.0393 µM)
[7]
  Collapse time: 288 s
[3]
  Inhibition: 15%
[6]
  Inhibition: 92%
[4]
  Inhibition: 38%

## COc1cc2c(cc1OC)[C@]1(O)C(=O)c3ccc4c(c3O[C@@H]1CO2)C=CC(C)(C)O4 [TEPHROSIN]
[1]
  IC50: 0.2 µg/mL (≈ 0.487 µM)
